Starred links: 1 amine or outer side, 2 acyl side, 3 side chain; linkers in the order of their positions; H or OH if unused. Positions of bridges follow the written chain, without caps; N, C: chain ends. Non-standard residues stand in square brackets, D forms with d. Residues, ends and D or L forms follow the SMILES beside them. No end group written: not given here. *: point of attachment. X1 = NC(=O)CC[C@@H]1NC(=O)[C@H](CO)N=C1N[C@@H](CO)C(=O)*; X2 = NC(=O)C[C@H](N[*:1])c1nc(C(=O)[*:2])cs1; X4 = NC(=O)C[C@H](N[*:1])c1nc(C(=O)[*:2])co1; X3 = O=C(c1csc([C@H](CO)N[*:1])n1)[*:2]
Legend:
[1] = tested on: E. coli ΔsbmA cells (JW0368) expressing SbmA mutants; type: cell-based, Escherichia coli; conditions: for antibiotic sensitivity of cells carrying SbmA Tyr116 mutation: Tyr116 (potential periplasmic gate) mutant
[2] = target: T1, BacA (Rhizobium meliloti, UniProt Q08120); experiment: Microscale thermophoresis; type: binding, Sinorhizobium meliloti; conditions: BacA-ND complex; MST
T1 sequence (Q08120 1-420): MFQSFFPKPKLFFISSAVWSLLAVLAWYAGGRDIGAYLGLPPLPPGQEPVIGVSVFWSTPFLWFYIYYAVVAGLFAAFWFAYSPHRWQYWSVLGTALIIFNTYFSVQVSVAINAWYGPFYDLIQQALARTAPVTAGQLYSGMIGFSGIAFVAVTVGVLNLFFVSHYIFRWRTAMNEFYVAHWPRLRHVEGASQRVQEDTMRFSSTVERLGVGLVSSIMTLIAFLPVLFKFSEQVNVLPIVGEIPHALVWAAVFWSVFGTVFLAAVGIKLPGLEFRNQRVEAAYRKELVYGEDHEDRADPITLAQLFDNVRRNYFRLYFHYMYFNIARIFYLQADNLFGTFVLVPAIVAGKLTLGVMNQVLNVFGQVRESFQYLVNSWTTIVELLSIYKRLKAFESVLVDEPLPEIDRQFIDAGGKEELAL
Method in brief: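 Purified protein mixed into DDM-solubilized lipid (7.5 mM lipid, 33 mM DDM) for 30 min at 28°C. Alexa Fluor 647–labeled MSP1E3D1 (S22C/A121C) added, then Amberlite XAD-2 overnight at 28°C, and nanodiscs purified by SEC. Labeled nanodiscs (20 nM) incubated 15 min in the dark with test compound in 20 mM K-Hepes pH 8, 150 mM KCl, 0.005% Tween 20 (DMSO 1.25% final). Kd from a 1:1 fit of the MST signal, three independent measurements.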

[3] = target: Escherichia coli inner membrane transporter SbmA (E. coli) (UniProt P0AFY6); experiment: MST
[4] = target: the molecule itself; experiment: cryo-EM structure
[5] = target: the molecule itself; experiment: cryo-EM structure; remark: listed apart in the source

## CC(C)C[C@H](NC(=O)CNC(=O)CNC(=O)[C@@H](NC(=O)c1csc([C@H](CC(N)=O)NC(=O)[C@H](C)NC(=O)[C@H](CO)NC(=O)c2coc([C@H](CC(N)=O)NC(=O)[C@H](CO)NC(=O)c3csc([C@H](CO)NC(=O)[C@H](C)NC(=O)c4csc([C@H](CC(N)=O)NC(=O)CNC(=O)[C@@H]5CCCN5C(=O)[C@H](CO)NC5=N[C@@H](CO)C(=O)N[C@H]5CCC(N)=O)n4)n3)n2)n1)[C@@H](C)O)C(=O)O [KLB, klebsazolicin] (X1-PG[X2]A[X3]S[X4]SA[X2]TGGL-OH; C-terminus assumed)
[1]
  antibiotic sensitivity of cells carrying SbmA Tyr116 mutation: resistant

## bleomycin
[1]
  antibiotic sensitivity of cells carrying SbmA Tyr116 mutation: slightly increased sensitivity
[1]; Tyr368Ala (first internal gate) mutant
  antibiotic sensitivity of cells carrying SbmA Tyr368Ala mutant: additionally sensitized
[2]
  Kd: 0.019 ± 0.011 µM

## klebsazolicin (peptide)
[3]
  Kd: 0.849 µM

## microcin J25 (GGAGHVPEYFVGIGTPISFYG; lactam N-8; ends not checked; UniProt Q9X2V7 38-58, looked up) [MccJ25]
[1]
  antibiotic sensitivity of cells carrying SbmA Tyr116 mutation: resistant

B1: Escherichia coli inner membrane transporter SbmA (natural protein, E. coli)
chain: MFKSFFPKPGTFFLSAFVWALIAVIFWQAGGGDWVARITGASGQIPISAARFWSLDFLIFYAYYIVCVGLFALFWFIYSPHRWQYWSILGTALIIFVTWFLVEVGVAVNAWYAPFYDLIQTALSSPHKVTIEQFYREVGVFLGIALIAVVISVLNNFFVSHYVFRWRTAMNEYYMANWQQLRHIEGAAQRVQEDTMRFASTLENMGVSFINAIMTLIAFLPVLVTLSAHVPELPIIGHIPYGLVIAAIVWSLMGTGLLAVVGIKLPGLEFKNQRVEAAYRKELVYGEDDATRATPPTVRELFSAVRKNYFRLYFHYMYFNIARILYLQVDNVFGLFLLFPSIVAGTITLGLMTQITNVFGQVRGAFQYLINSWTTLVELMSIYKRLRSFEHELDGDKIQEVTHTLS
[4]
  stoichiometry N: 2

B2: BacA from Sinorhizobium meliloti (natural protein, S. meliloti, UniProt Q08120 1-420, looked up)
chain: MFQSFFPKPKLFFISSAVWSLLAVLAWYAGGRDIGAYLGLPPLPPGQEPVIGVSVFWSTPFLWFYIYYAVVAGLFAAFWFAYSPHRWQYWSVLGTALIIFNTYFSVQVSVAINAWYGPFYDLIQQALARTAPVTAGQLYSGMIGFSGIAFVAVTVGVLNLFFVSHYIFRWRTAMNEFYVAHWPRLRHVEGASQRVQEDTMRFSSTVERLGVGLVSSIMTLIAFLPVLFKFSEQVNVLPIVGEIPHALVWAAVFWSVFGTVFLAAVGIKLPGLEFRNQRVEAAYRKELVYGEDHEDRADPITLAQLFDNVRRNYFRLYFHYMYFNIARIFYLQADNLFGTFVLVPAIVAGKLTLGVMNQVLNVFGQVRESFQYLVNSWTTIVELLSIYKRLKAFESVLVDEPLPEIDRQFIDAGGKEELAL
[5]
  binding result: binds

Source: publication PMC8442886 (Science Advances, 2021)
